Reference: ChEMBL document CHEMBL4020761, “Exploration of pyrrole derivatives to find an effective potassium-competitive acid blocker with moderately long-lasting suppression of gastric acid secretion” (Bioorg Med Chem, 2017)
The source made the active and inactive calls. The calls are words filed in the database; no cut-off is given here.

Legend:
[1] = Drug uptake in Sprague-Dawley rat stomach at 0.2 mg/kg, iv administered as cassette dose after 24 hrs by LC-MS/MS analysis; format: ADME, organism-based; conditions: read-out: Drug uptake
How it was run: (§1)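 Fasted male Sprague-Dawley rats given compounds iv by cassette dosing at 0.2 mg/kg (as free base). Plasma and stomach sampled at 10 min, 1, 4 and 24 h. Plasma and 20% stomach homogenate in saline deproteinized with acetonitrile containing internal standard, then LC/MS/MS. AUC calculated for plasma and stomach. Values are averages of three rats.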

[2] = test system: Rattus norvegicus; experiment: Inhibition of histamine-induced acid secretion in Jcl:Sprague-Dawley rat gastric at 1 mg/kg, iv pretreated for 3 mins after pylorus ligation followed by histamine.2HCl treatment measured after 3 hrs by titration method relative to control; format: functional
How it was run: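 Anesthetized rats dosed iv at 1 mg/kg. Total acid output over 3 h after histamine injection compared with vehicle-treated rats.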

[3] = test system: Stomach; experiment: AUC in Sprague-Dawley rat stomach at 0.2 mg/kg, iv administered as cassette dose by LC-MS/MS analysis; format: ADME, organism-based; conditions: in vivo; how it was run: as §1
[4] = AUC in Sprague-Dawley rat plasma at 0.2 mg/kg, iv administered as cassette dose by LC-MS/MS analysis; format: ADME, organism-based; how it was run: as §1
[5] = Cytotoxicity against human HepG2 cells assessed as cellular ATP level at 100 uM after 1 day by ATPLite assay relative to control; format: cell-based; conditions: read-out: Activity
[6] = Plasma concentration in Sprague-Dawley rat at 0.2 mg/kg, iv administered as cassette dose after 10 mins by LC-MS/MS analysis; format: ADME, organism-based; how it was run: as §1
[7] = Lipophilicity, log D of the compound at pH 7.4 by HPLC analysis; format: physicochemical; conditions: buffer
How it was run: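 At pH 7.4, log D derived from HPLC retention time relative to standard compounds.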

[8] = Inhibition of CYP450 (unknown origin); format: ADME; conditions: human
[9] = test system: Rattus norvegicus; experiment: Inhibition of histamine-induced acid secretion in Jcl:Sprague-Dawley rat assessed as pH of gastric perfusate at 1 mg/kg, iv pretreated for 3 mins after pylorus ligation followed by histamine.2HCl treatment measured after 3 hrs by glass electrode method (reference value: 2); format: functional
[10] = Drug uptake in Sprague-Dawley rat stomach at 0.2 mg/kg, iv administered as cassette dose after 1 hr by LC-MS/MS analysis; format: ADME, organism-based; conditions: read-out: Drug uptake; how it was run: as §1
[11] = test system: Rattus norvegicus; experiment: Inhibition of histamine-induced acid secretion in Jcl:Sprague-Dawley rat assessed as increase in pH of gastric perfusate at 1 mg/kg, iv pretreated for 3 mins after pylorus ligation followed by histamine.2HCl treatment measured after 180 to 300 mins by glass electrode method; format: functional, organism-based
[12] = Drug uptake in Sprague-Dawley rat stomach at 0.2 mg/kg, iv administered as cassette dose after 4 hrs by LC-MS/MS analysis; format: ADME, organism-based; conditions: read-out: Drug uptake; how it was run: as §1
[13] = molecular target: hERG (KCNH2) (Homo sapiens, UniProt Q12809); experiment: Inhibition of human ERG expressed in HEK cells at 10 uM at -75 mV holding potential by Whole-cell voltage clamp assay relative to control; format: cell-based; conditions: HEK cells expressing human ERG
[14] = molecular target: CYP3A4 (Homo sapiens, UniProt P08684); experiment: Inhibition of CYP3A4 (unknown origin) expressed in insect cells at 10 uM using testosterone as substrate after 15 mins by HPLC analysis relative to control; format: ADME; conditions: recombinant CYP3A4 expressed in insect cells, probe testosterone
How it was run: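 Testosterone substrate at 100 μmol/L with 10 nmol/L insect-cell-expressed CYP3A4 and 10 μmol/L test compound, incubated 15 min at 37 °C. 6β-hydroxytestosterone quantified by HPLC with UV detection.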

[15] = test system: Rattus norvegicus; experiment: Inhibition of histamine-induced acid secretion in po dosed rat assessed as increase in pH of gastric perfusate pretreated for 1 hr followed by pylorus ligation and histamine.2HCl treatment measured after 3 hrs by glass electrode method; format: functional, organism-based
[16] = Stability of the compound under acidic condition; format: physicochemical
[17] = Plasma concentration in Sprague-Dawley rat at 0.2 mg/kg, iv administered as cassette dose after 1 hr by LC-MS/MS analysis; format: ADME, organism-based; how it was run: as §1
[18] = test system: Canis familiaris; experiment: Inhibition of histamine-induced acid secretion in dog heidenhain pouch at 1 mg/kg, po treated 1 day after and 1 to 48 hrs before histamine.2HCl treatment measured 30 mins post histamine challenge by titration method; format: functional, organism-based; conditions: Canis lupus familiaris
[19] = Inhibition of H+/K+-ATPase in porcine stomach gastric mucosal microsomes assessed as reduction in inorganic phosphate production using ATP as substrate preincubated for 30 mins followed by ATP addition in presence of KCl at pH 6.5 by malachite green reagent based colorimetric assay; parameters: species or system Sus scrofa
[20] = Dissociation constant, pKa of the compound; format: physicochemical
How it was run: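 pH-metric titration across pH 2–12 with an Ag/AgCl pH electrode.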

[21] = Drug uptake in Sprague-Dawley rat stomach at 0.2 mg/kg, iv administered as cassette dose after 10 mins by LC-MS/MS analysis; format: ADME, organism-based; conditions: read-out: Drug uptake; how it was run: as §1
[22] = test system: Canis familiaris; experiment: Inhibition of histamine-induced acid secretion in dog heidenhain pouch at 1 mg/kg, po treated 1 day after and 1 to 48 hrs before histamine.2HCl treatment measured up to 24 hrs post dose by titration method; format: functional, organism-based; conditions: Canis lupus familiaris
How it was run: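 Heidenhain pouch dogs dosed orally at 1 mg/kg, with histamine-stimulated acid secretion followed over time, up to 24 h after dosing. Mean ± SE from three or four dogs.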

[23] = Plasma concentration in Sprague-Dawley rat at 0.2 mg/kg, iv administered as cassette dose after 4 hrs by LC-MS/MS analysis; format: ADME, organism-based; how it was run: as §1
[24] = test system: Rattus norvegicus; experiment: Inhibition of histamine-induced acid secretion in Jcl:Sprague-Dawley rat assessed as increase in pH of gastric perfusate at 1 mg/kg, iv pretreated for 3 mins after pylorus ligation followed by histamine.2HCl treatment measured after 3 hrs by glass electrode method; format: functional, organism-based

CYP3A4, sequence (P08684 whole entry): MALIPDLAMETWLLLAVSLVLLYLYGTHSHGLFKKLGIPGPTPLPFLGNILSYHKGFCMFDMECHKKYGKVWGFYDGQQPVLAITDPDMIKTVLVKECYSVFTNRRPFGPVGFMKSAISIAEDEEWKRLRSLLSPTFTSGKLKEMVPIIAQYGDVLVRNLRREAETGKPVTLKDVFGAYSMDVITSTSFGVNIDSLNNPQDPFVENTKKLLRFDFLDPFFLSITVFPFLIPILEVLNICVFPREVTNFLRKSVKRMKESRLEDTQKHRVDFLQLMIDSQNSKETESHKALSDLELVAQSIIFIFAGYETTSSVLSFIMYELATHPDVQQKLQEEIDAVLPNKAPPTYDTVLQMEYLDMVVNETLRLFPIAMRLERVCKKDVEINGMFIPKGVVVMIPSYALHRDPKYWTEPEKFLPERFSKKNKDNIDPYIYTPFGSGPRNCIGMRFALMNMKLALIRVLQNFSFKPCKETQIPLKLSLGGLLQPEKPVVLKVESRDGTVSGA
hERG (KCNH2), sequence (Q12809 whole entry): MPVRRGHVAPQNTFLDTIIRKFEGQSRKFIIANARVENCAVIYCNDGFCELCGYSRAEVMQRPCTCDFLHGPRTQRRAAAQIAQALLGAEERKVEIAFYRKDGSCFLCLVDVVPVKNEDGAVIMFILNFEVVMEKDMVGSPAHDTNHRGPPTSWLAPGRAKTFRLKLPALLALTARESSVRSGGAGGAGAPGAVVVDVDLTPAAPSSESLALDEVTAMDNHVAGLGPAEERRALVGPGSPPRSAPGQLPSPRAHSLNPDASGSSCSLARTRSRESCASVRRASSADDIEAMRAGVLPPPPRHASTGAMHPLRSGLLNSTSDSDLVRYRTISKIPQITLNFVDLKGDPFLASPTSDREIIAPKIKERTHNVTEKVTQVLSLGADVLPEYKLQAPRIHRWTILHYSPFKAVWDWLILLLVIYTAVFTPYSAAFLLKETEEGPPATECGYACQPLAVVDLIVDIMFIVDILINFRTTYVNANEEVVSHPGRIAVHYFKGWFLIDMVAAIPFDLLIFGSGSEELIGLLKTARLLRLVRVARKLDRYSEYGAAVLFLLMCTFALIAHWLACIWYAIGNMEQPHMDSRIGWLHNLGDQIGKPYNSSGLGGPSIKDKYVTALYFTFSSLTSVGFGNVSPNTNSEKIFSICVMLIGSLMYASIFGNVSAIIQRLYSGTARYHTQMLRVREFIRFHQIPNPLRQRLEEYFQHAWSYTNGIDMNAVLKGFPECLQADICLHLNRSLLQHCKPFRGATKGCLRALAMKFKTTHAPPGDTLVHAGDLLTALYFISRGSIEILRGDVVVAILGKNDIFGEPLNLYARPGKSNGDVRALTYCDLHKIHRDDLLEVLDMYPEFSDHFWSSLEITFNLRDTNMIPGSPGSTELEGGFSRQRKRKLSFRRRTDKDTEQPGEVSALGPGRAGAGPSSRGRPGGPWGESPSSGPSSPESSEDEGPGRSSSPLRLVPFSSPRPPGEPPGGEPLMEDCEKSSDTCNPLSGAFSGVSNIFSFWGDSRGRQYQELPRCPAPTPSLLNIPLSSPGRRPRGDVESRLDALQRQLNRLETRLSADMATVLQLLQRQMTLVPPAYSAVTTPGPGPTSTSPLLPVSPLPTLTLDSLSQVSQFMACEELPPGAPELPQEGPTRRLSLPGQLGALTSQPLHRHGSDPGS

| SMILES | concentration at 24 h [1] | inhibition in vivo at 1 mg/kg [2] | AUC [3] | AUC [4] | viability at 24 h, 100 µM [5] | concentration at 10 min [6] | logD [7] | pH [9] | concentration at 1 h [10] | inhibition [11] | concentration at 4 h [12] | inhibition at 10 µM [13] | inhibition at 0.25 h, 10 µM [14] | concentration at 1 h [17] | inhibition [18] | IC50 [19] | concentration at 10 min [21] | further results |
| --- | --- | --- | --- | --- | --- | --- | --- | --- | --- | --- | --- | --- | --- | --- | --- | --- | --- | --- |
| CNCc1cn(S(=O)(=O)c2cc(C)ccn2)c(-c2cccnc2F)c1F | 28.9 ng/g | 92% | 10378 ng·h/g | 35 ng·h/mL | 85.5% | 39.4 ng/mL | 0.48 | 6 | 927 ng/g | inactive | 682 ng/g | 45.1% | 4.3% | 8.1 ng/mL | Active | 0.073 µM | 947 ng/g | inhibition (INH) [8]: Not Active; inhibition [15]: Dose-dependent effect; Stability [16]: Stable; pKa [20]: 8.73; inhibition [22]: Active |
| CNCc1cn(S(=O)(=O)c2ccccn2)c(-c2cccnc2F)c1F | 2.1 ng/g | 95% | 5757 ng·h/g | 33 ng·h/mL | 94.8% | 36 ng/mL | 0.44 | 5 | 809 ng/g | inactive | 337 ng/g | 9% | 7.7% | 7.9 ng/mL | Active | 0.097 µM | 617 ng/g |  |
| CNCc1cn(S(=O)(=O)c2cccnc2C)c(-c2cccnc2F)c1F |  | 92% | 4806 ng·h/g | 32 ng·h/mL | 97.4% | 25.3 ng/mL | 0.48 |  | 577 ng/g |  | 300 ng/g | 14.8% | 30.1% | 8 ng/mL |  | 0.21 µM | 507 ng/g | concentration at 4 h [23]: 0.3 ng/mL |
| CNCc1cn(S(=O)(=O)c2ccc(C)nc2)c(-c2cccnc2F)c1F | 219 ng/g | 97% | 18284 ng·h/g | 41 ng·h/mL | 76.7% | 40.1 ng/mL | 0.62 |  | 1120 ng/g | inactive | 1180 ng/g | 24.8% | -1.2% | 10.8 ng/mL |  | 0.18 µM | 672 ng/g | inhibition [24]: Active |
